TRPML3 ag: human mucolipin-3 channel agonism; activation, % at 3 µM; HEK293 TRPML3-YFP, Fluo-8 calcium fluorescence; 100% = the carbachol control signal; hit rate 0.29% among 220,000;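 active means activation above its plate's cutoff, the mean activation of the plate's test wells plus 3 SD, cut at about 12% in these data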;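 further: 0% = DMSO only wells and 100% = carbachol wells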
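Test system: TRPML3-YFP stable HEK293 cells. Doses: single point at 3 µM. Incubation: dye loading 1 h 37 °C then 30 min ambient, 125 s read. Signal: Fluo-8 calcium dye fluorescence, ex 470-495, em 515-575 nm. Measure: percent activation from peak-to-basal fluorescence ratio, scaled between DMSO and carbachol.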
OXTR potentiate: human OXTR potentiation. P30559. CHO-OTR cells, Fluo-8 calcium fluorescence, potentiator mode; 0% = oxytocin EC15, 100% = EC100. activation, % at 3 µM. hit rate 0.061% among 320,000. AID 2445;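 active means activation above that plate's cutoff, the mean activation of tested compounds plus 3 SD, cut at about 6.6% in these data, passing the limit was not always enough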;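 further: 100% uses oxytocin at 75 nM as the full agonist control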
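Replication – single well per compound, singlicate · Assay system – CHO cell line stably expressing human OTR · Timing – 6 min pre-incubation, 100 s read · Measure – normalized max/min fluorescence ratio, % activation · Doses – 3.0 µM, one dose · Detection – Fluo-8 calcium dye fluorescence · Probe or stimulus – oxytocin near EC15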
V1R ag counter: V1a receptor agonism, counter-screen for OXTR agonists; P37288; CHO-V1R cells, Fluo-8 calcium fluorescence, agonist mode; 0% DMSO, 100% 3 nM vasopressin; activation, % at 3 µM; hit rate 0.25% among 320,000;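 active means activation above the mean activation of all tested compounds plus 3 SD, per screening run, cut at about 20% in these data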;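 further: signal is peak over basal fluorescence ratio across a 100 second FLIPR read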
Target sequence (P37288 whole entry, looked up): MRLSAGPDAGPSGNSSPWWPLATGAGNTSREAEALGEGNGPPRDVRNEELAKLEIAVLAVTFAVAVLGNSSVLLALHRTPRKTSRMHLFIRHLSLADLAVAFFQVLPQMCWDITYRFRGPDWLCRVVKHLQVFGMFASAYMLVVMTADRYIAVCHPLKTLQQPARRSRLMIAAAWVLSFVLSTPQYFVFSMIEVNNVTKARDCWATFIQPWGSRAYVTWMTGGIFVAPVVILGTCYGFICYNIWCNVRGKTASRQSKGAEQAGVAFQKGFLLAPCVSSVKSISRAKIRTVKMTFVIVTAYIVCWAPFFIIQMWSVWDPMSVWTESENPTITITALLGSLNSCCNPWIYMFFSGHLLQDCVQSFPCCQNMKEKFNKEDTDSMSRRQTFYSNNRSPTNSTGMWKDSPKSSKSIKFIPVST
zfTRPN1 agonist: activates the zebrafish TRPN1 channel | HEK293 zebrafish TRPN1-YFP, Fluo-8 calcium fluorescence; 100% = response to 87 µM carbachol | hit rate 0.18% among 220,000 | AID 1424 | activation, % at 3 µM;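 active means activation above its plate's cutoff, the mean activation of test wells on that plate plus 3 SD, cut at about 19% in these data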;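 further: 0% = DMSO alone and 100% = 87 µM carbachol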
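System: zebrafish TRPN1-YFP in HEK293 cells / Dosing: 3 µM single point / Timing: dye loading 1 h at 37 °C, then 30 min room temperature / Signal: Fluo-8 calcium fluorescence, excitation 470-495 nm, emission 515-575 nm / Read-out basis: percent activation from peak over basal fluorescence ratio, control-normalized / Control set: high carbachol 87 µM, low DMSO alone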
OXTR agonist: human OXTR agonism; activation, % at 3 µM; P30559; hit rate 0.32% among 320,000; AID 2435; CHO-OTR cells, Fluo-8 calcium fluorescence; normalized: DMSO 0%, oxytocin 100%;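 active means activation above the mean of all tested compounds plus 3 SD, cutoff set per screening run, cut at about 20% in these data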;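 further: peak over basal fluorescence ratio from a 100 s FLIPR kinetic read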
OXTR pot cf: human OXTR potentiation, confirmation; shares compounds with OXTR potentiate; AID 434985; activation, % at 3 µM; CHO-OTR cells, Fluo-8 calcium fluorescence; scaled from low-dose to maximal oxytocin; 180 tested, under 10 active;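 active means mean percent activation over triplicates above a cutoff set from solvent-only control plates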;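 further: compounds tested in the presence of an EC15 dose of oxytocin; 0% = EC15 oxytocin with DMSO and 100% = EC100 oxytocin with DMSO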
V1aR agonist cf: confirmation of human vasopressin V1a receptor agonists; activation, % at 3 µM; shares compounds with V1R ag counter; hit rate 20% among 180; CHO-V1R cells, Fluo-8 calcium fluorescence, agonist;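 active means average activation exceeds primary screen hit cutoff, cut at about 21% in these data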;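 further: peak over basal fluorescence ratio during a 100 s FLIPR read; 0% = DMSO only wells and 100% = 3 nM vasopressin wells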
OXTR counter: OXTR agonism, counter-screen for V1R agonists | shares compounds with V1R ag counter | AID 434969 | CHO-OTR cells, Fluo-8 calcium fluorescence, agonist | activation, % at 3 µM | hit rate 10% among 180;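 active means mean activation over three repeats above the cutoff from the earlier oxytocin receptor agonist screen, cut at about 20% in these data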;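 further: peak over minimum fluorescence ratio within a 100 second FLIPR read; 0% = DMSO only wells and 100% = oxytocin high control wells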
* = called active by the depositor. In the library only some 0.59% were active in any assay of this set; here they are far more common.

Results for COc1ccccc1OCCNC(=O)c1cc(=O)[nH]c2ccccc12 ?
TRPML3 ag: 0.6; OXTR potentiate: 9.1*; V1R ag counter: 0.1; zfTRPN1 agonist: 1.5; OXTR agonist: 0.2; OXTR pot cf: -1.6

How did CNC(=O)c1c(NC(=O)c2ccco2)sc2c1CCC2 do in these assays?
OXTR potentiate: -8.9; V1R ag counter: -1.7; OXTR agonist: -0.9

Results for COC(=O)c1cc(S(=O)(=O)N2CCCCC2C)c[nH]1 (centres undefined) ?
OXTR potentiate: 11.0*; V1R ag counter: 0.9; OXTR agonist: 0.5; OXTR pot cf: -7.7

How did CC(=O)c1ccc(OC(=O)c2ccc(Br)o2)cc1 do in these assays?
TRPML3 ag: 0.3; OXTR potentiate: -8.6; V1R ag counter: 8.9; zfTRPN1 agonist: -1.2; OXTR agonist: 14.7

What do the screens show for `COc1ccc(CCNCC(O)COc2cccc(Br)c2)cc1OC` (centres undefined)?
TRPML3 ag: 1.8; OXTR potentiate: -3.6; V1R ag counter: 0.5; zfTRPN1 agonist: 2.4; OXTR agonist: 0.2

How did O=C(C1CCN(S(=O)(=O)c2ccc(-n3cnnn3)cc2)CC1)N1CCCCC1 do in these assays?
OXTR potentiate: -8.6; V1R ag counter: 3.4; OXTR agonist: 4.6

What do the screens show for `COc1cc(/C=C2\S/C(=N/S(=O)(=O)c3ccc(C)cc3)NC2=O)c([N+](=O)[O-])cc1OC`?
TRPML3 ag: 0.0; OXTR potentiate: 1.1; V1R ag counter: -0.8; zfTRPN1 agonist: 0.9; OXTR agonist: -0.5

How did Cc1ccc2nc(-c3ccccc3)cc(C(=O)N3CCN(S(=O)(=O)c4c(C)noc4C)CC3)c2c1 do in these assays?
OXTR potentiate: 0.5; V1R ag counter: 1.1; OXTR agonist: 0.5

What do the screens show for `COc1ccc(Nc2nnc(-c3ccc(C)cc3)c3ccccc23)cc1C(=O)N1CCCCC1`?
TRPML3 ag: -0.5; OXTR potentiate: 17.2*; V1R ag counter: 7.8; zfTRPN1 agonist: -1.6; OXTR agonist: -2.7; OXTR pot cf: 5.0

Results for O=C(O)c1ccc(-c2nnn(Cc3ccccc3F)n2)cc1 ?
TRPML3 ag: 0.8; OXTR potentiate: 7.6*; V1R ag counter: 1.6; zfTRPN1 agonist: 1.1; OXTR agonist: 1.9; OXTR pot cf: -4.3

How did N#Cc1ccc(S(=O)(=O)N2CCN(CC(=O)NCC3(N4CCOCC4)CCCCC3)CC2)cc1 do in these assays?
OXTR potentiate: 2.6; V1R ag counter: -0.1; OXTR agonist: 0.1

What do the screens show for `COC(=O)c1ccc(/C(O)=C(\C#N)c2nc3ccccc3s2)cc1`?
TRPML3 ag: 4.3; OXTR potentiate: -9.1; V1R ag counter: 9.6; zfTRPN1 agonist: 5.7; OXTR agonist: 9.2

What do the screens show for `CC1CCCC(NC(=O)COC(=O)c2ccccc2NC(=O)c2ccco2)C1C` (centres undefined)?
TRPML3 ag: 0.3; OXTR potentiate: 10.3*; V1R ag counter: -1.1; zfTRPN1 agonist: -1.9; OXTR agonist: 0.1; OXTR pot cf: -3.6

How did CCCOc1ccc(-c2c(C(=O)N/N=C/c3ccc(OCC)cc3)nnn2-c2nonc2N)cc1 do in these assays?
TRPML3 ag: 0.4; OXTR potentiate: 10.3; V1R ag counter: -0.1; zfTRPN1 agonist: -0.3; OXTR agonist: 0.9

Results for O=C(NC1CCCCC1)NC1C2CC3CC(C2)CC1C3 (centres undefined) ?
OXTR potentiate: -3.1; V1R ag counter: 0.1; OXTR agonist: -1.3

How did CN1CCN2c3ncccc3Cc3ccccc3C2C1 (centres undefined) do in these assays?
OXTR potentiate: -1.8; V1R ag counter: -0.4; OXTR agonist: -0.3

Results for CN(CC(=O)NCc1ccc(F)cc1)CC(=O)Nc1ccc(Cl)c(C(F)(F)F)c1 ?
OXTR potentiate: -14.9; V1R ag counter: 29.1*; OXTR agonist: 16.4; V1aR agonist cf: 9.6; OXTR counter: 13.3

Results for Cc1ccc(NS(=O)(=O)c2ccc(C(=O)N3CCCCCC3)cc2)cc1 ?
OXTR potentiate: -12.5; V1R ag counter: 20.8*; OXTR agonist: 13.8; V1aR agonist cf: 13.2; OXTR counter: 17.1

Results for Cc1cc(C(=O)NNC(=O)CN2C(=O)NC(C)(c3ccccc3)C2=O)c(C)o1 (centres undefined) ?
OXTR potentiate: -3.0; V1R ag counter: 0.8; OXTR agonist: 0.2

What do the screens show for `Cc1ccc2sc(N(CCCN(C)C)C(=O)CCS(=O)(=O)c3ccccc3)nc2c1C`?
OXTR potentiate: -11.5; V1R ag counter: 24.3*; OXTR agonist: 15.0; V1aR agonist cf: 2.1; OXTR counter: 7.0

What do the screens show for `CCn1c(SCC(=O)Nc2nc(C)cs2)nnc1-c1cccnc1`?
TRPML3 ag: 0.7; OXTR potentiate: 11.2*; V1R ag counter: 0.2; zfTRPN1 agonist: -0.2; OXTR agonist: 0.1; OXTR pot cf: -3.0

What do the screens show for `COc1ccc(/C=N/NC(=O)c2nnn(-c3nonc3N)c2-c2cccc(OC)c2)cc1`?
OXTR potentiate: -4.5; V1R ag counter: 26.0*; OXTR agonist: 16.5; V1aR agonist cf: 25.0*; OXTR counter: 25.1*

What do the screens show for `OCCC1CN(CC2CC2)CCN1Cc1ccc(F)c(F)c1` (centres undefined)?
OXTR potentiate: -2.0; V1R ag counter: 0.6; OXTR agonist: 0.0

How did Cc1onc(-c2ccccc2Cl)c1C(=O)Nc1ccc(-c2cn3cccnc3n2)cc1 do in these assays?
TRPML3 ag: 0.8; OXTR potentiate: -4.6; V1R ag counter: 1.2; zfTRPN1 agonist: 1.6; OXTR agonist: 1.4

Results for CCOc1cccc(C2C(C(=O)c3ccc(C)o3)=C(O)C(=O)N2c2nccs2)c1 (centres undefined) ?
TRPML3 ag: 3.5; OXTR potentiate: -14.0; V1R ag counter: 38.6*; zfTRPN1 agonist: 3.6; OXTR agonist: 1.8; V1aR agonist cf: 3.9; OXTR counter: 3.5

How did Cn1c(=O)c2c(nc(Br)n2CC(=O)C23CC4CC(CC(C4)C2)C3)n(C)c1=O do in these assays?
TRPML3 ag: 0.3; OXTR potentiate: 10.3*; V1R ag counter: 0.2; zfTRPN1 agonist: -0.8; OXTR agonist: -1.0; OXTR pot cf: -4.4

What do the screens show for `Cc1cccc(N(CC(=O)NC2CCCC2)C(=O)c2nsc(Cl)c2Cl)c1C`?
TRPML3 ag: 3.4; OXTR potentiate: -8.1; V1R ag counter: -1.4; zfTRPN1 agonist: -2.4; OXTR agonist: -1.8

Results for COc1ccc(NS(=O)(=O)c2cccc(C(=O)N/N=C/c3cn(-c4ccccc4)nc3-c3ccc(OC)cc3)c2)cc1 ?
TRPML3 ag: 0.6; OXTR potentiate: 8.9*; V1R ag counter: 1.1; zfTRPN1 agonist: 1.8; OXTR agonist: 1.0; OXTR pot cf: -3.2

Screens: PubChem BioAssay, The Scripps Research Institute Molecular Screening Center
